Screens: PubChem BioAssay, several laboratories
CYP2C9 inh – human CYP2C9 inhibition. P11712. CYP2C9 Supersomes, luciferin-H conversion, luminescence. inhibition, % at 5 µM. 20% of 96,000 active. AID 777;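 active = blocking of liver enzyme CYP2C9 beyond about 50% at 5 µM, limit read from the data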
Cav3 T inh – human Cav3.2 channel inhibition, primary screen | O95180 | Cav3.2-expressing cells, Fluo-4 calcium fluorescence FDSS; hits give low values | B-score at 10 µM | 4% of 100,000 active;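 active = single-dose well whose peak fluorescence ratio is a statistical outlier from its plate by either plate-standardised score or position-corrected B-score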
CYP2C9 act – CYP2C9 (human) activation. activation factor at 5 µM. P11712. recombinant CYP2C9, luciferin-H conversion, luminescence; hits give high values; factor 1 = untreated enzyme, 0 = blocked. 1.4% of 96,000 active;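 active = activation factor of 2 or more for CYP2C9 at a 5 µM dose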;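 note: 0 = sulfaphenazole-blocked wells and 1 = vehicle-only wells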
CYP2C19 activ – increases human CYP2C19 enzyme activity; recombinant CYP2C19, luciferin-H EGE luminescence; hits give high values; 0 = fully inhibited enzyme, 1 = untreated enzyme; 96,000 tested, under 10 active; activation factor at 5 µM; P33261;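 active = activation factor of at least 2 at 5 µM in the primary screen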;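 note: 0 = wells with 2.5 mM tranylcypromine and 1 = vehicle-only wells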
CYP2C19 inh – blocks human cytochrome P450 2C19 | P33261 | CYP2C19 Supersomes, luciferin-H EGE luminescence, 30 min | inhibition, % at 5 µM | 21% of 96,000 active | AID 778;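 active = CYP2C19 inhibition above a set limit at 5 µM in the primary screen, cut at about 50% in these data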;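 note: plate controls were negative control wells for no effect and 2.5 mM tranylcypromine positive control for full effect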
HIV Rev-RRE inh – inhibitors of HIV-1 Rev-RRE RNA interaction. 0.79% of 97,000 active. Rev peptide-RRE RNA binding, FRET. P05866. inhibition, % at 8 µM;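 active = inhibition above the screen-wide mean plus 3 SD, cut at about 35% in these data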;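 note: 0% = median DMSO wells and 100% = median Neomycin B control wells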
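assay system = Cy5-tagged RRE RNA duplex with fluorescein-tagged Rev peptide | incubation = 5 + 15 min at 25 °C | also added = labelled Rev peptide | measure = % inhibition of FRET ratio versus controls | benchmarks = DMSO wells as 0% and neomycin B wells as 100% inhibition | measured by = FRET fluorescence readout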
* = called active by the depositor. Only some compounds are listed: those with a hit (about 27% of all), similar ones and a draw of the others.

`O=C(CSc1nnc(Cc2cccs2)n1Cc1ccco1)Nc1cc(Cl)cc(Cl)c1` gave CYP2C9 inh 47.9, Cav3 T inh -4.27*, CYP2C9 act 0.5, CYP2C19 activ 0.7, CYP2C19 inh 25.4 and HIV Rev-RRE inh 3.5.
Screening COc1cc(CN2C(=O)C(NC(=O)c3ccco3)(C(F)(F)F)C3=C2CC(C)(C)CC3=O)cc(OC)c1 (stereo unspecified) returned CYP2C9 inh 60.3*, Cav3 T inh 0.783, CYP2C9 act 0.4, CYP2C19 activ 0.9, CYP2C19 inh 14.0 and HIV Rev-RRE inh -0.8.
`Cc1ccc2c(c1)c1ncnc(N3CCC4(CC3)OCCO4)c1n2C` gave CYP2C9 inh 61.9*, CYP2C9 act 0.4, CYP2C19 activ 0.9, CYP2C19 inh 11.7 and HIV Rev-RRE inh 10.3.
CCn1c(COc2ccc(C)cc2)nnc1SCC(=O)Nc1ccc2c(c1)OCCO2 was read as CYP2C9 inh 28.1, Cav3 T inh 0.0359, CYP2C9 act 0.7, CYP2C19 activ 0.9, CYP2C19 inh 8.6 and HIV Rev-RRE inh 9.7.
For CCCOC(=O)c1ccc(Oc2c(-c3ccc(O)cc3O)n[nH]c2C)cc1 the results were CYP2C9 inh 97.5*, Cav3 T inh -2.97, CYP2C9 act 0, CYP2C19 activ 0.1, CYP2C19 inh 87.4* and HIV Rev-RRE inh 14.4.
For COc1ccc(C(=O)NC2(C(F)(F)F)C(=O)N(Cc3ccco3)C3=C2C(=O)CC(C)(C)C3)cc1OC (stereo unspecified) the results were CYP2C9 inh 2.8, Cav3 T inh 0.931, CYP2C9 act 1, CYP2C19 activ 0.9, CYP2C19 inh 7.3 and HIV Rev-RRE inh -2.4.
COc1cc(OC)nc(NC2OC(=O)c3ccccc32)n1 (stereo unspecified) was read as CYP2C9 inh -12.0, Cav3 T inh 0.279, CYP2C9 act 1.1, CYP2C19 activ 1.1, CYP2C19 inh -14.4 and HIV Rev-RRE inh 8.5.
For CC(C)(C)n1nc2c(c1NC(=O)COc1ccc3ccccc3c1)CS(=O)(=O)C2 the results were CYP2C9 inh 28.5, Cav3 T inh -1.73, CYP2C9 act 0.7, CYP2C19 activ 0.6, CYP2C19 inh 40.6 and HIV Rev-RRE inh 6.2.
For CC(NC(=O)NCCCn1ccnc1)(C(F)(F)F)C(F)(F)F the results were CYP2C9 inh 68.3*, Cav3 T inh 0.431, CYP2C9 act 0.3, CYP2C19 activ 0.1, CYP2C19 inh 90.8* and HIV Rev-RRE inh 6.0.
Screening COc1ccc(/C(C)=C(\C#N)C(=O)OC(C)C)cc1OC returned Cav3 T inh 0.738 and HIV Rev-RRE inh -5.8.
`O=C(Cn1cnc2c(nnn2Cc2ccc(F)cc2)c1=O)NCc1ccco1` gave Cav3 T inh -4.2* and HIV Rev-RRE inh 0.1.
`CCOC(=O)c1c(NC(=O)Cn2nc(C(F)F)cc2C(F)F)sc(C)c1C` gave CYP2C9 inh 64.7*, Cav3 T inh -2.22, CYP2C9 act 0.4, CYP2C19 activ 0.7, CYP2C19 inh 27.8 and HIV Rev-RRE inh 5.5.
Cc1noc(C)c1C(=O)OCC(=O)Nc1ccccc1Oc1ccccc1 was read as CYP2C9 inh 49.6, Cav3 T inh -2.5, CYP2C9 act 0.5, CYP2C19 activ 0.7, CYP2C19 inh 34.9 and HIV Rev-RRE inh 9.3.
Screening Cc1cc(C)nc(N2CCC(C(=O)NC3CCCCCC3)CC2)n1 returned Cav3 T inh 1.45 and HIV Rev-RRE inh 4.8.
Screening Cc1cccc(N2CCN(C(=O)c3ccc4nc(-c5ccco5)c(-c5ccco5)nc4c3)CC2C)c1 (stereo unspecified) returned CYP2C9 inh 52.4*, Cav3 T inh -6.55*, CYP2C9 act 0.5, CYP2C19 activ 0.5, CYP2C19 inh 49.4 and HIV Rev-RRE inh -1.6.
For COC(=O)c1cn(-c2ccccc2)nc1-c1ccncc1 the results were CYP2C9 inh 21.9, Cav3 T inh 0.412, CYP2C9 act 0.8, CYP2C19 activ 0.6, CYP2C19 inh 37.0 and HIV Rev-RRE inh 2.7.
O=C(CSc1nnc(-c2ccco2)n1Cc1ccco1)Nc1ccccc1 was read as CYP2C9 inh 64.0*, Cav3 T inh -0.551, CYP2C9 act 0.4, CYP2C19 activ 0.8, CYP2C19 inh 18.8 and HIV Rev-RRE inh 3.9.
`CCC(=O)Nc1ccc(S(=O)(=O)NCc2ccco2)cc1` gave CYP2C9 inh -5.7, Cav3 T inh 0.127, CYP2C9 act 1.1, CYP2C19 activ 0.8, CYP2C19 inh 18.0 and HIV Rev-RRE inh 9.1.
`CC1CN(CCCOc2ccccc2[N+](=O)[O-])CC(C)O1` (stereo unspecified) gave CYP2C9 inh 32.2, Cav3 T inh 1.43, CYP2C9 act 0.7, CYP2C19 activ 0.6, CYP2C19 inh 42.2 and HIV Rev-RRE inh -6.7.
`CCOC(=O)C1CCN(C(=O)CC(C)c2ccccc2)CC1` (stereo unspecified) gave CYP2C9 inh 4.5, Cav3 T inh -1.04, CYP2C9 act 1, CYP2C19 activ 0.8, CYP2C19 inh 18.9 and HIV Rev-RRE inh 3.2.
`O=C(CC12CC3CC(C1)CC(CC(=O)N1CCCC1)(C3)C2)N1CCCC1` gave CYP2C9 inh -14.7, Cav3 T inh 0.0648, CYP2C9 act 1.1, CYP2C19 activ 1.1 and CYP2C19 inh -8.2.
`O=C(Nc1nc2ccccc2n1CCOc1ccc(Cl)cc1)c1ccco1` gave CYP2C9 inh 9.7, Cav3 T inh -1.36, CYP2C9 act 0.9, CYP2C19 activ 1, CYP2C19 inh 2.5 and HIV Rev-RRE inh 8.9.
N#CC1=C(C2CC2)CC(c2ccccc2)C(C#N)=C1N (stereo unspecified) was read as CYP2C9 inh 7.4, Cav3 T inh -0.0106, CYP2C9 act 0.9, CYP2C19 activ 0.4, CYP2C19 inh 56.8* and HIV Rev-RRE inh 2.9.
Screening COC(=O)c1c(NC(=O)c2ccco2)sc2c1C(C(=O)OC)CC2 (stereo unspecified) returned CYP2C9 inh 61.5*, Cav3 T inh -2.25, CYP2C9 act 0.4, CYP2C19 activ 0.7, CYP2C19 inh 33.8 and HIV Rev-RRE inh 7.0.
Screening Cc1ccc2nc(C)c(C)nc2c1N returned CYP2C9 inh 14.5, Cav3 T inh 0.332, CYP2C9 act 0.9, CYP2C19 activ 0.2, CYP2C19 inh 77.4* and HIV Rev-RRE inh 4.4.
For COc1ccc(C(=O)Cc2ccc(OC)c(OC)c2)cc1 the results were CYP2C9 inh -16.8, Cav3 T inh 0.441, CYP2C9 act 1.2, CYP2C19 activ 0.6, CYP2C19 inh 42.5 and HIV Rev-RRE inh 1.0.
O=C(NCCC1=CCCCC1)c1ccc(=O)oc1 was read as CYP2C9 inh 13.9, CYP2C9 act 0.9, CYP2C19 activ 0.4, CYP2C19 inh 56.0* and HIV Rev-RRE inh 0.9.
